What was measured:
Assay type in all cases: functional
[1] = Growth inhibition of human SF268 cells after 48 hrs by sulforhodamine B assay; settings: SF-268, 48 h
Summary of the method: (§1)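 Five-dose concentration series run across a panel of 60 human tumour cell lines. GI50 is taken as the drug concentration giving a 50% reduction in net protein increase relative to untreated control cells.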

[2] = Growth inhibition of human MOLT4 cells at 10 uM after 48 hrs by sulforhodamine B assay; settings: MOLT-4, 48 h, values are per cent of control
[3] = Growth inhibition of human HOP92 cells after 48 hrs by sulforhodamine B assay; settings: HOP-92, 48 h
Summary of the method: (§2)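 Five-dose testing against a 60-line human tumor cell panel. GI50 is the drug concentration giving a 50% reduction in net protein increase relative to untreated control cells.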

[4] = Growth inhibition of human Hs 578T cells after 48 hrs by sulforhodamine B assay; summary of the method: as §2
[5] = Growth inhibition of human HCT15 cells after 48 hrs by sulforhodamine B assay; settings: HCT-15, 48 h; summary of the method: as §2
MDA-MB-435 = experiment: Growth inhibition of human MDA-MB-435 cells after 48 hrs by sulforhodamine B assay; settings: MDA-MB-435, 48 h; summary of the method: as §2
[6] = Growth inhibition of human SW620 cells after 48 hrs by sulforhodamine B assay; settings: SW-620, 48 h; summary of the method: as §1
[7] = Growth inhibition of human HCC2998 cells after 48 hrs by sulforhodamine B assay; settings: HCC 2998, 48 h; summary of the method: as §2
[8] = Growth inhibition of human SNB19 cells after 48 hrs by sulforhodamine B assay; settings: SNB-19, 48 h; summary of the method: as §1
CCRF-CEM [9] = experiment: Growth inhibition of human CCRF-CEM cells after 48 hrs by sulforhodamine B assay; summary of the method: as §2
SR = experiment: Growth inhibition of human SR cells after 48 hrs by sulforhodamine B assay; summary of the method: as §1
[10] = Growth inhibition of human OVCAR3 cells at 10 uM after 48 hrs by sulforhodamine B assay; settings: OVCAR-3, 48 h, values are per cent of control
[11] = Growth inhibition of human OVCAR4 cells after 48 hrs by sulforhodamine B assay; settings: OVCAR-4, 48 h; summary of the method: as §1
[12] = Growth inhibition of human HCC2998 cells at 10 uM after 48 hrs by sulforhodamine B assay; settings: HCC 2998, 48 h, values are per cent of control
SK-MEL-2 [13] = experiment: Growth inhibition of human SK-MEL-2 cells after 48 hrs by sulforhodamine B assay; settings: SK-MEL-2, 48 h; summary of the method: as §1
[14] = Growth inhibition of human RXF393 cells at 10 uM after 48 hrs by sulforhodamine B assay; settings: RXF 393, 48 h, values are per cent of control
[15] = Growth inhibition of human RPMI8226 cells after 48 hrs by sulforhodamine B assay; settings: RPMI-8226, 48 h; summary of the method: as §1
[16] = Growth inhibition of human PC3 cells at 10 uM after 48 hrs by sulforhodamine B assay; settings: PC-3, 48 h, values are per cent of control
[17] = Growth inhibition of human UO31 cells at 10 uM after 48 hrs by sulforhodamine B assay; settings: UO-31, 48 h, values are per cent of control
[18] = Growth inhibition of human HOP62 cells at 10 uM after 48 hrs by sulforhodamine B assay; settings: HOP-62, 48 h, values are per cent of control
[19] = Growth inhibition of human HL-60(TB) cells at 10 uM after 48 hrs by sulforhodamine B assay; settings: HL-60, 48 h, values are per cent of control
CCRF-CEM [20] = experiment: Growth inhibition of human CCRF-CEM cells at 10 uM after 48 hrs by sulforhodamine B assay; settings: values are per cent of control
[21] = Growth inhibition of human SKOV3 cells after 48 hrs by sulforhodamine B assay; settings: SK-OV-3, 48 h; summary of the method: as §1
[22] = Growth inhibition of human HCT116 cells after 48 hrs by sulforhodamine B assay; settings: HCT-116, 48 h; summary of the method: as §2
Malme-3M = experiment: Growth inhibition of human MALME-3M cells at 10 uM after 48 hrs by sulforhodamine B assay; settings: values are per cent of control
[23] = Growth inhibition of human COLO205 cells after 48 hrs by sulforhodamine B assay; settings: COLO 205, 48 h; summary of the method: as §2
A549 = experiment: Growth inhibition of human A549/ATCC cells after 48 hrs by sulforhodamine B assay; settings: A549, 48 h; summary of the method: as §2
[24] = Growth inhibition of human MOLT4 cells after 48 hrs by sulforhodamine B assay; settings: MOLT-4, 48 h; summary of the method: as §1
SK-MEL-28 [25] = experiment: Growth inhibition of human SK-MEL-28 cells at 10 uM after 48 hrs by sulforhodamine B assay; settings: SK-MEL-28, 48 h, values are per cent of control
[26] = Growth inhibition of human UACC62 cells after 48 hrs by sulforhodamine B assay; settings: UACC-62, 48 h
Summary of the method: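 Five-dose testing across the 60-line human tumour cell panel. GI50 is the drug concentration that gives a 50% reduction in net protein increase relative to control cells.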

[27] = Growth inhibition of human OVCAR3 cells after 48 hrs by sulforhodamine B assay; settings: OVCAR-3, 48 h; summary of the method: as §1
[28] = Growth inhibition of human UACC257 cells at 10 uM after 48 hrs by sulforhodamine B assay; settings: UACC-257, 48 h, values are per cent of control
SK-MEL-2 [29] = experiment: Growth inhibition of human SK-MEL-2 cells at 10 uM after 48 hrs by sulforhodamine B assay; settings: SK-MEL-2, 48 h, values are per cent of control
[30] = Growth inhibition of human RPMI8226 cells at 10 uM after 48 hrs by sulforhodamine B assay; settings: RPMI-8226, 48 h, values are per cent of control
[31] = Growth inhibition of human LOXIMVI cells after 48 hrs by sulforhodamine B assay; settings: LOX IMVI; summary of the method: as §2
NCI-H522 = experiment: Growth inhibition of human NCI-H522 cells after 48 hrs by sulforhodamine B assay; settings: NCI-H522, 48 h; summary of the method: as §1
[32] = Growth inhibition of human PC3 cells after 48 hrs by sulforhodamine B assay; settings: PC-3, 48 h; summary of the method: as §1
[33] = Growth inhibition of human IGROV1 cells at 10 uM after 48 hrs by sulforhodamine B assay; settings: IGROV-1, 48 h, values are per cent of control
786-0 = experiment: Growth inhibition of human 786-0 cells at 10 uM after 48 hrs by sulforhodamine B assay; settings: 786-0, 48 h, values are per cent of control
[34] = Growth inhibition of human SNB75 cells at 10 uM after 48 hrs by sulforhodamine B assay; settings: SNB-75, 48 h, values are per cent of control
KM12 = experiment: Growth inhibition of human KM12 cells after 48 hrs by sulforhodamine B assay; settings: KM12, 48 h; summary of the method: as §2
SK-MEL-28 [35] = experiment: Growth inhibition of human SK-MEL-28 cells after 48 hrs by sulforhodamine B assay; settings: SK-MEL-28, 48 h; summary of the method: as §1

COc1ccc(/C=C(\C#N)c2ccc3c(c2)OCO3)c(OC)c1
GI50 [1]: 9360 nM | growth, % of control at 10 µM [2]: 22.7% | GI50 [3]: 7420 nM | GI50 [4]: 3620 nM | GI50 [5]: 870 nM | GI50 (MDA-MB-435): 300 nM | GI50 [6]: 1230 nM | GI50 [7]: 11900 nM | GI50 [8]: 6950 nM | GI50 (CCRF-CEM [9]): 1560 nM | GI50 (SR): 530 nM | growth, % of control at 10 µM [10]: 15.3% | GI50 [11]: 1650 nM | growth, % of control at 10 µM [12]: 60.5% | GI50 (SK-MEL-2 [13]): 720 nM | growth, % of control at 10 µM [14]: 40.3% | GI50 [15]: 3230 nM | growth, % of control at 10 µM [16]: 47% | growth, % of control at 10 µM [17]: 46.7% | growth, % of control at 10 µM [18]: 54% | growth, % of control at 10 µM [19]: 7.1% | growth, % of control at 10 µM (CCRF-CEM [20]): 27% | GI50 [21]: 2750 nM | GI50 [22]: 2680 nM | growth, % of control at 10 µM (Malme-3M): 49.3% | GI50 [23]: 1590 nM | GI50 (A549): 2650 nM | GI50 [24]: 2810 nM | growth, % of control at 10 µM (SK-MEL-28 [25]): 50.2% | GI50 [26]: 2320 nM | GI50 [27]: 3100 nM | growth, % of control at 10 µM [28]: 44.7% | growth, % of control at 10 µM (SK-MEL-2 [29]): 2.7% | growth, % of control at 10 µM [30]: 58.1% | GI50 [31]: 5330 nM | GI50 (NCI-H522): 2580 nM | GI50 [32]: 3030 nM | growth, % of control at 10 µM [33]: 45.1% | growth, % of control at 10 µM (786-0): 52.1% | growth, % of control at 10 µM [34]: 12.8% | GI50 (KM12): 2250 nM | GI50 (SK-MEL-28 [35]): 4470 nM

Reference: ChEMBL document CHEMBL3792365, “Dioxol and dihydrodioxin analogs of 2- and 3-phenylacetonitriles as potent anti-cancer agents with nanomolar activity against a variety of human cancer cells” (2016)
